# Laboratory results as given in ChEMBL document CHEMBL4311965, “Antimicrobial activity of amphipathic α,α-disubstituted β-amino amide derivatives against ESBL - CARBA producing multi-resistant bacteria; effect of halogenation, lipophilicity and cationic character” (Eur J Med Chem, 2019).
# Columns and labels:
# Staphylococcus aureus [1] = experiment: Antibacterial activity against multidrug-resistant Staphylococcus aureus NCTC 10442 cultured in MHB medium assessed as reduction in bacterial growth incubated for 24 hrs by microdilution susceptibility test; format: functional; settings: NCTC 10442, 24 h
# Outline: (§1)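 Broth microdilution per CLSI M07-A9 (modified). Working solutions made from concentrated DMSO stocks kept at r.t., diluted in double-distilled water, final DMSO <1%. Inoculum 1–1.2 x 10⁶ cells/mL in Mueller-Hinton broth, mixed 1:1 with compound. 37 °C, 24 h, four parallels. Read as OD₆₀₀. Where precipitation left residual OD, the point of major OD decrease was taken as the inhibitory concentration.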
# Enterococcus faecium [2] = experiment: Antibacterial activity against multidrug-resistant Enterococcus faecium 50901530 cultured in BHIB medium assessed as reduction in bacterial growth incubated for 24 hrs by microdilution susceptibility test; format: functional; settings: Enterococcus faecium, 50901530, 24 h
# Outline: (§2)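 Enterococci grown in Brain Heart Infusion broth, otherwise broth microdilution per CLSI M07-A9 (modified). Concentrated DMSO stocks kept at r.t. and diluted in double-distilled water, final DMSO <1%. Inoculum 1–1.2 x 10⁶ cells/mL mixed 1:1 with compound. 37 °C, 24 h, four parallels. OD₆₀₀ read-out, lowest concentration with no growth.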
# Staphylococcus aureus [3] = experiment: Antibacterial activity against multidrug-resistant Staphylococcus aureus WIS cultured in MHB medium assessed as reduction in bacterial growth incubated for 24 hrs by microdilution susceptibility test; format: functional; outline: as §1
# Escherichia coli [4] = experiment: Antibacterial activity against multidrug-resistant Escherichia coli 50676002 producing New Delhi metallo-beta-lactamase-1 cultured in MHB medium assessed as reduction in bacterial growth incubated for 24 hrs by microdilution susceptibility test; format: functional; settings: Escherichia coli, 50676002, 24 h; outline: as §1
# Staphylococcus aureus [5] = experiment: Antibacterial activity against multidrug-resistant Staphylococcus aureus IHT 99040 cultured in MHB medium assessed as reduction in bacterial growth incubated for 24 hrs by microdilution susceptibility test; format: functional; settings: IHT 99040, 24 h; outline: as §1
# Staphylococcus aureus [6] = experiment: Antibacterial activity against multidrug-resistant Staphylococcus aureus 85/2082 cultured in MHB medium assessed as reduction in bacterial growth incubated for 24 hrs by microdilution susceptibility test; format: functional; settings: 85/2082, 24 h; outline: as §1
# Acinetobacter baumannii [7] = experiment: Antibacterial activity against multidrug-resistant Acinetobacter baumannii K55-13 producing oxcillinase-24 cultured in MHB medium assessed as reduction in bacterial growth incubated for 24 hrs by microdilution susceptibility test; format: functional; settings: K55-13, 24 h; outline: as §1
# Staphylococcus aureus [8] = experiment: Antibacterial activity against multidrug-resistant Staphylococcus aureus N315 cultured in MHB medium assessed as reduction in bacterial growth incubated for 24 hrs by microdilution susceptibility test; format: functional; settings: N315, 24 h; outline: as §1
# Pseudomonas aeruginosa [9] = experiment: Antibacterial activity against multidrug-resistant Pseudomonas aeruginosa K44-24 producing imipenem-type carbapenemase-14 cultured in MHB medium assessed as reduction in bacterial growth incubated for 24 hrs by microdilution susceptibility test; format: functional; settings: K44-24, 24 h; outline: as §1
# Klebsiella pneumoniae [10] = experiment: Antibacterial activity against multidrug-resistant Klebsiella pneumoniae 50667959 producing Verona integron encoded metallo beta-lactamse-1 cultured in MHB medium assessed as reduction in bacterial growth incubated for 24 hrs by microdilution susceptibility test; format: functional; settings: Klebsiella pneumoniae, 50667959, 24 h; outline: as §1
# Klebsiella pneumoniae [11] = experiment: Antibacterial activity against multidrug-resistant Klebsiella pneumoniae 50625602 producing oxcillinase-245 cultured in MHB medium assessed as reduction in bacterial growth incubated for 24 hrs by microdilution susceptibility test; format: functional; settings: Klebsiella pneumoniae, 50625602, 24 h; outline: as §1
# [12] = Selectivity index, ratio of EC50 for hemolytic activity against human RBC to MIC for antibacterial activity against Staphylococcus aureus ATCC 9144; format: toxicity; settings: human red blood cells (RBC)
# Outline: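 Selectivity index is the RBC haemolysis EC50 divided by the MIC against the E. coli or S. aureus reference strain.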
# Acinetobacter baumannii [13] = experiment: Antibacterial activity against multidrug-resistant Acinetobacter baumannii K12-21 producing oxcillinase-58 cultured in MHB medium assessed as reduction in bacterial growth incubated for 24 hrs by microdilution susceptibility test; format: functional; settings: K12-21, 24 h; outline: as §1
# Klebsiella pneumoniae [14] = experiment: Antibacterial activity against multidrug-resistant Klebsiella pneumoniae K47-25 producing carbapenemase-2 cultured in MHB medium assessed as reduction in bacterial growth incubated for 24 hrs by microdilution susceptibility test; format: functional; settings: K47-25, 24 h; outline: as §1
# Pseudomonas aeruginosa [15] = experiment: Antibacterial activity against multidrug-resistant Pseudomonas aeruginosa K34-73 producing Verona integron encoded metallo beta-lactamse-4 cultured in MHB medium assessed as reduction in bacterial growth incubated for 24 hrs by microdilution susceptibility test; format: functional; settings: K34-73, 24 h; outline: as §1
# Klebsiella pneumoniae [16] = experiment: Antibacterial activity against multidrug-resistant Klebsiella pneumoniae 50531633 producing New Delhi metallo-beta-lactamase-1 and oxcillinase-181 cultured in MHB medium assessed as reduction in bacterial growth incubated for 24 hrs by microdilution susceptibility test; format: functional; settings: Klebsiella pneumoniae, 50531633, 24 h; outline: as §1
# Escherichia coli [17] = experiment: Antibacterial activity against multidrug-resistant Escherichia coli 50739822 producing New Delhi metallo-beta-lactamase-1 cultured in MHB medium assessed as reduction in bacterial growth incubated for 24 hrs by microdilution susceptibility test; format: functional; settings: Escherichia coli, 50739822, 24 h; outline: as §1
# Enterococcus faecium [18] = experiment: Antibacterial activity against multidrug-resistant Enterococcus faecium K36-18 cultured in BHIB medium assessed as reduction in bacterial growth incubated for 24 hrs by microdilution susceptibility test; format: functional; settings: K36-18, 24 h; outline: as §2
# Acinetobacter baumannii [19] = experiment: Antibacterial activity against multidrug-resistant Acinetobacter baumannii K44-35 producing oxcillinase-23 cultured in MHB medium assessed as reduction in bacterial growth incubated for 24 hrs by microdilution susceptibility test; format: functional; settings: K44-35, 24 h; outline: as §1
# Pseudomonas aeruginosa [20] = experiment: Antibacterial activity against Pseudomonas aeruginosa PA01 DSM 19880 (ATCC 15692) cultured in MHB medium assessed as no bacterial growth incubated at 37 degC for 24 hrs by microdilution susceptibility test; format: functional; settings: PAO1 DSM 19880 (ATCC 15692)
# Outline: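 Broth microdilution per CLSI M07-A9 with modifications. Inoculum about 2.5–3 x 10⁴ cells/mL in Mueller-Hinton broth, mixed 1:1 with test derivative. DMSO stocks diluted in double-distilled water, final DMSO <1%. Incubation 24 h at 37 °C (20 °C for C. glutamicum). Growth and sterility controls included; oxytetracycline reference.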
# Klebsiella pneumoniae [21] = experiment: Antibacterial activity against multidrug-resistant Klebsiella pneumoniae K66-45 producing New Delhi metallo-beta-lactamase-1 cultured in MHB medium assessed as reduction in bacterial growth incubated for 24 hrs by microdilution susceptibility test; format: functional; settings: K66-45, 24 h; outline: as §1
# Escherichia coli [22] = experiment: Antibacterial activity against multidrug-resistant Escherichia coli 50857972 producing imipenem-type carbapenemase-26 cultured in MHB medium assessed as reduction in bacterial growth incubated for 24 hrs by microdilution susceptibility test; format: functional; settings: Escherichia coli, 50857972, 24 h; outline: as §1
# Enterococcus faecium [23] = experiment: Antibacterial activity against multidrug-resistant Enterococcus faecium 50673722 cultured in BHIB medium assessed as reduction in bacterial growth incubated for 24 hrs by microdilution susceptibility test; format: functional; settings: Enterococcus faecium, 50673722, 24 h; outline: as §2
SMILES,MIC (Staphylococcus aureus [1]),MIC (Enterococcus faecium [2]),MIC (Staphylococcus aureus [3]),MIC (Escherichia coli [4]),MIC (Staphylococcus aureus [5]),MIC (Staphylococcus aureus [6]),MIC (Acinetobacter baumannii [7]),MIC (Staphylococcus aureus [8]),MIC (Pseudomonas aeruginosa [9]),MIC (Klebsiella pneumoniae [10]),MIC (Klebsiella pneumoniae [11]),selectivity ratio [12],MIC (Acinetobacter baumannii [13]),MIC (Klebsiella pneumoniae [14]),MIC (Pseudomonas aeruginosa [15]),MIC (Klebsiella pneumoniae [16]),MIC (Escherichia coli [17]),MIC (Enterococcus faecium [18]),MIC (Acinetobacter baumannii [19]),MIC (Pseudomonas aeruginosa [20]),also measured
NCCNC(=O)C(CN)(Cc1ccc(C(F)(F)F)cc1)Cc1ccc(C(F)(F)F)cc1,> 32 µg/mL,16 µg/mL,> 32 µg/mL,> 32 µg/mL,> 32 µg/mL,> 32 µg/mL,> 32 µg/mL,> 32 µg/mL,> 32 µg/mL,32 µg/mL,32 µg/mL,36,> 32 µg/mL,> 32 µg/mL,> 32 µg/mL,32 µg/mL,32 µg/mL,16 µg/mL,> 32 µg/mL,32 µg/mL,MIC (Klebsiella pneumoniae [21]): > 32 µg/mL; MIC (Escherichia coli [22]): 32 µg/mL; MIC (Enterococcus faecium [23]): 16 µg/mL
NCCNC(=O)C(CN)(Cc1cc(C(F)(F)F)cc(C(F)(F)F)c1)Cc1cc(C(F)(F)F)cc(C(F)(F)F)c1,16 µg/mL,4 µg/mL,16 µg/mL,16 µg/mL,8 µg/mL,16 µg/mL,16 µg/mL,16 µg/mL,> 32 µg/mL,16 µg/mL,16 µg/mL,12,8 µg/mL,32 µg/mL,32 µg/mL,16 µg/mL,16 µg/mL,8 µg/mL,16 µg/mL,4 µg/mL,MIC (Klebsiella pneumoniae [21]): 32 µg/mL; MIC (Escherichia coli [22]): 8 µg/mL; MIC (Enterococcus faecium [23]): 8 µg/mL
NCCNC(=O)C(CN)(Cc1cc(Br)cc(Br)c1)Cc1cc(Br)cc(Br)c1,8 µg/mL,8 µg/mL,16 µg/mL,16 µg/mL,16 µg/mL,8 µg/mL,16 µg/mL,8 µg/mL,32 µg/mL,16 µg/mL,8 µg/mL,29,32 µg/mL,16 µg/mL,32 µg/mL,16 µg/mL,8 µg/mL,8 µg/mL,32 µg/mL,4 µg/mL,MIC (Klebsiella pneumoniae [21]): 32 µg/mL; MIC (Escherichia coli [22]): 8 µg/mL; MIC (Enterococcus faecium [23]): 8 µg/mL
NCCNC(=O)C(CN)(Cc1ccccc1C(F)(F)F)Cc1ccccc1C(F)(F)F,> 32 µg/mL,32 µg/mL,> 32 µg/mL,> 32 µg/mL,32 µg/mL,> 32 µg/mL,> 32 µg/mL,> 32 µg/mL,> 32 µg/mL,> 32 µg/mL,> 32 µg/mL,10,> 32 µg/mL,> 32 µg/mL,> 32 µg/mL,> 32 µg/mL,> 32 µg/mL,> 32 µg/mL,> 32 µg/mL,64 µg/mL,MIC (Klebsiella pneumoniae [21]): > 32 µg/mL; MIC (Escherichia coli [22]): > 32 µg/mL; MIC (Enterococcus faecium [23]): 32 µg/mL
